Sampled rows, rich in hits. Any-hit rate of the full collection: about 1.5%.
NR1D1 modulator = modulators of human Rev-erb alpha DNA binding; Rev-erbα–FITC-DNA binding, fluorescence polarization, 90 min; activity, % at 10 µM; 370,000 compounds, 0.79% hits; AID 1259318;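 active means activity above about 14%, limit read from the data; passing the limit was not always enough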;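 further: 0% = DMSO wells with 35 nM protein and 100% = DMSO wells with 750 nM protein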
aDG glyco up = increases alpha dystroglycan glycosylation; Pro5-aDG cells, alpha-DG glycosylation AlphaScreen (IIH6); 0% Pro5, 100% B10-LARGE cell signal; activation, % at 10 µM; 360,000 compounds, 0.22% hits;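 active means activation of at least 8% versus controls, or a plate z-score of at least 8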;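 further: Pro5 are CHO cells carrying HIG-tagged alpha-DG that lacks glycosylation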
CSN inh = CSN deneddylation inhibition; Q92905; Purified CSN, SCF-Nedd8-OG deneddylation, fluorescence polarization; inhibition, % at 12.5 µM; 360,000 compounds, 0.38% hits; AID 651999;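 active means pattern-corrected inhibition above about 35%, with an unprinted fluorescence ratio check between 0.5 and 1.5, limit read from the data, passing the limit was not always enough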;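 further: 0% = enzyme with substrate and 100% = substrate without enzyme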
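Test system: Human Csn5 produced in HEK293T cells | Compound: 12.5 µM single point | Times: 90 min, room temperature | Signal: Fluorescence polarization readout | Read-out basis: % inhibition of substrate cleavage by Csn5 | Controls: no-enzyme wells high, enzyme-with-substrate wells low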
HNF4A DNA FP = change in binding of human HNF4 alpha to DNA | HNF4a-FITC DNA binding, fluorescence polarization, 1 h | activity change, % at 10 µM | 360,000 compounds, 0.3% hits; in the data active means activity change above about 30%, passing the limit was not always enough
Target sequence (P41235 whole entry, looked up): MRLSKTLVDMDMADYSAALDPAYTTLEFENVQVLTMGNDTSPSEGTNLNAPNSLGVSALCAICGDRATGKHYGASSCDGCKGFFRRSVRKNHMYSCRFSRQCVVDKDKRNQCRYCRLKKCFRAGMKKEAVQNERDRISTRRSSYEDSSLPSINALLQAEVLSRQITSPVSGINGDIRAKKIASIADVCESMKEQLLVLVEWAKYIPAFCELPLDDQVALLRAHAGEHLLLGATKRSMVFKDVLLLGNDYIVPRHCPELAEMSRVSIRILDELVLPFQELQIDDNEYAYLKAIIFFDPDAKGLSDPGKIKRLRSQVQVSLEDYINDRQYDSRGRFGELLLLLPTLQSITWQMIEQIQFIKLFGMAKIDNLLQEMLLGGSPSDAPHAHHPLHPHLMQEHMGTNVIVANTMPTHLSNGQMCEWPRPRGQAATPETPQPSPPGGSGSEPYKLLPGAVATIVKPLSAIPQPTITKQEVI
Active calls of the source: *; . = not tested or not shown.

SMILES | NR1D1 modulator | aDG glyco up | CSN inh | HNF4A DNA FP
CS(=O)(=O)/C(C#N)=C/c1cccn1S(=O)(=O)c1ccccc1 | -0.5 | -0.1 | -1.6 | 5.1
CCOC(=O)[C@]12CCCCC/C=C\1N(CCc1ccc(Cl)cc1)C(=O)[C@H]2CC(=O)NCc1cccc(C(F)(F)F)c1 | -2.5 | . | . | .
CCCC(=O)Nc1cc(C)c2c(=O)oc3ccccc3c2n1 | -2.7 | -0.1 | 3.2 | 4.6
CCCCCCCCNS(=O)(=O)/C=C/c1ccccc1CNC(=O)OC(C)(C)C | -0.2 | . | . | .
CCC(=O)N1CCc2cc(S(=O)(=O)N3CCc4ccccc4C3)ccc21 | 10.2 | 0.2 | 78.0* | -0.2
CC(C)c1cccc(-c2ccc3c(c2)S(=O)(=O)c2cccc(C(=O)NCc4ccco4)c2C3=O)c1 | -29.8 | -0.3 | 49.0* | -19.5
COC(=O)C[C@H]1CC[C@@H]2[C@H](COc3ccc(NC(=O)C(C)C)cc3C(=O)N2C)O1 | -0.2 | . | . | .
Cc1ccc(Cl)cc1N1CCN(C(=O)C2CCN(S(=O)(=O)c3cccnc3)CC2)CC1 | 1.7 | 7.5* | 0.5 | -2.4
C[C@@H]1CN([C@@H](C)CN(C)C)C(=O)c2cc(NC(=O)Nc3ccccc3)ccc2O[C@@H](C)CCCCO[C@H]1CN(C)S(=O)(=O)c1ccc(F)cc1 | 8.5 | . | . | .
CCn1c2ccccc2c2cc(NC(=O)COC(=O)c3cccc(F)c3)ccc21 | -0.3 | . | . | .
Cc1ccc(OCc2ccc(C(=O)Nc3c(C)nn(Cc4c(F)c(F)c(F)c(F)c4F)c3C)o2)c([N+](=O)[O-])c1 | 4.1 | 4.0* | -2.9 | 3.7
O=C(NCCN1CCCCC1)c1cccc2c1C(=O)c1ccc(N3CCCC3)cc1S2(=O)=O | -2.0 | 0.0 | 33.3 | 60.5
CCc1ccc(S(=O)(=O)Nc2ccc(O)c3c(=O)cc(-c4ccccc4Cl)oc23)cc1 | 3.7 | 0.0 | 3.5 | -0.3
N=c1c(S(=O)(=O)c2ccc(Cl)cc2)cc2c(=O)n3ccccc3nc2n1Cc1ccco1 | -4.1 | -0.3 | 40.2* | 4.9
Cc1ccc(C)c(NC(=S)Nc2cccc3cnccc23)c1 | 2.2 | 4.6 | 35.5* | 0.6
Cc1cc(C(=O)COC(=O)c2cc(Cl)c(O)c(Cl)c2)c(C)n1C | -29.3 | 0.0 | 41.8* | -22.8
Cc1[nH]c2ccccc2c1C(=O)CSc1nc2cc(S(=O)(=O)N3CCCCC3)ccc2o1 | -1.2 | 0.6 | 100.5* | 4.4
O=C(C1CCN(S(=O)(=O)c2cccnc2)CC1)N1CCN(c2ccccc2Cl)CC1 | 0.7 | 0.5 | 4.7 | 3.8
c1ccc([C@@H]2CCNC[C@H]2COc2ccc3c(c2)OCO3)cc1 | -9.0 | . | . | .
CC(=O)OC(C)OC(=O)C(C)c1ccc(-c2ccccc2)c(F)c1 (stereo not drawn) | -2.7 | . | . | .
CCn1c(SCC(=O)N2CCCc3ccccc32)nnc1-c1cccs1 | -0.3 | -0.1 | 2.7 | -1.0
Nc1nccnc1C(=O)OCC(=O)N1CCN(S(=O)(=O)c2ccc(Cl)cc2)CC1 | -1.5 | -0.1 | -7.1 | -1.4
Cc1ccc(-c2cc(-c3nnc(SCC(=O)Nc4ccccc4-c4ccccc4)n3N)[nH]n2)cc1 | -1.8 | . | . | .
CN1CCc2c(sc(NC(=O)c3ccc(S(=O)(=O)N4CCOCC4)cc3)c2C(N)=O)C1 | . | 0.9 | 17.3 | 48.0*
Cc1ccc(-c2cc(-c3nnc(SCC(=O)N4c5ccccc5Sc5ccc(Cl)cc54)n3N)[nH]n2)cc1 | 1.2 | . | . | .
SMILES | NR1D1 modulator | aDG glyco up | CSN inh | HNF4A DNA FP
O=C(NC1CCCCN(Cc2ccc(Cl)cc2)C1=O)c1cccs1 (stereo not drawn) | 6.3 | . | . | .
COc1ccccc1C1CC(c2ccc(NS(C)(=O)=O)cc2)=NN1S(=O)(=O)c1ccccc1 (stereo not drawn) | 1.7 | 0.3 | -2.1 | 0.1
CN1CCc2nc(NC(=O)c3cccc(S(=O)(=O)N4CCc5ccccc54)c3)sc2C1 | 3.4 | 0.3 | 41.1* | 49.8*
COc1cc(-c2cc(-c3ccc(F)cc3)nc(N)c2C#N)ccc1O | 5.3 | -0.1 | -8.5 | 83.0*
COc1ccccc1/C=C1\SC(=S)N(C(C(=O)O)c2ccccc2)C1=O (stereo not drawn) | 0.3 | 0.0 | 1.4 | -7.5
O=C(c1cc(COc2c(F)cccc2F)on1)N1CCC(c2ccccc2F)C1 (stereo not drawn) | 3.2 | -0.1 | 6.5 | 2.5
C=CCNc1nc(NCc2ccc(N(C)C)cc2)c2sc(-c3ccccc3)cc2n1 | 4.3 | 0.4 | 48.8* | 0.4
Nc1nnc2cc(Br)ccc2n1 | 4.5 | -0.3 | -10.7 | -48.1
O=C(O)CCN1C(=O)/C(=C/c2ccc(-c3nc4ccccc4s3)o2)SC1=S | 5.0 | -0.3 | 193.0 | 59.9*
COc1ccc(OCCOc2ccc(/C=C3\C(=N)N4N=C(C)SC4=NC3=O)cc2)cc1 | -11.4 | 0.0 | 45.5* | -10.4
NC(=S)c1cc2ccc(O)cc2oc1=O | -5.0 | -0.5 | 46.5* | 33.6
O=C(CSc1nnc(-c2ccc(Cl)cc2)n1Cc1ccco1)Nc1ccc(S(=O)(=O)Nc2nccs2)cc1 | 1.5 | . | . | .
NC(=S)N/N=C/c1coc2cc(Br)ccc2c1=O | -4.1 | 0.9 | 2.5 | -2.8
COc1ccc(-[n+]2c(C)cc(/C=C3\Sc4ccccc4N3C)cc2C)cc1 | 15.5 | 1.3 | 21.3 | 49.6*
O=C(Cc1ccc([N+](=O)[O-])cc1)N/N=C/c1ccc([N+](=O)[O-])o1 | 10.7 | 10.2* | 6.4 | 5.6
Cc1ccc(/C=C2/NC(=O)N(Cc3ccccc3F)C2=O)s1 | 1.3 | 0.0 | 41.0* | 74.8
COC(=O)[C@]12C[C@H](CC(=O)N3CCN(C(=O)c4ccco4)CC3)C(=O)N(Cc3ccco3)C1=C[C@H](C(C)(C)C)O[C@@H]2C | 4.5 | . | . | .
CCOC(=O)CSc1nc2cc(C)ccc2cc1C#N | 3.2 | -0.1 | 1.4 | 3.5
c1cc2c3c(cccc3c1)NC1(CCCCC1)N2 | -16.2 | 1.1 | 2.5 | 44.2*
O=C(CSc1ncccc1C(=O)O)c1cccc(C(F)(F)F)c1 | -4.0 | -0.1 | -9.3 | 56.1*
CN(CC(=O)Nc1cccc(F)c1)C(=O)c1ccc(-c2ccc(Cl)cc2)o1 | 4.0 | 0.3 | 1.2 | -2.8
Cc1[nH]c(=O)[nH]c(=O)c1CSCC(=O)OCC(=O)Nc1ccccn1 | 1.9 | 0.0 | 93.5* | -5.3
CC(=O)c1sc2nsc(SCCN3CCCCC3)c2c1N | 3.5 | 0.1 | 1.5 | 1.0
COc1cc(/C=N/NC(=O)c2ccccc2O)ccc1OCC(=O)Nc1ccccc1 | -34.7 | -0.1 | 48.6* | -3.0
COc1ccccc1/C=C/C=C1\Oc2c(ccc(O)c2CN2CCN(CCO)CC2)C1=O | 8.4 | -0.1 | 64.0 | 40.1*
COc1ccc(-c2cn3c(C)c(C(=O)Nc4ccncc4)sc3n2)cc1 | -0.6 | 4.2 | 17.4 | 3.9
O=C1c2ccccc2C(=O)N1Cc1ccco1 | 0.8 | 0.1 | 1.6 | 0.9
O=C(c1ccc(Cl)c(Cl)c1)N1CCN(c2ccccn2)CC1 | 0.4 | 0.0 | 0.1 | -0.4

Compound activity from PubChem.
